Data published in ChEMBL document CHEMBL1154693, “Discovery of trans-4-[1-[[2,5-Dichloro-4-(1-methyl-3-indolylcarboxamido)phenyl]acetyl]-(4S)-methoxy-(2S)-pyrrolidinylmethoxy]cyclohexanecarboxylic acid: an orally active, selective very late antigen-4 antagonist” (J Med Chem, 2009).

What was measured:
[1] = Drug level in BALB/c mouse serum at 10 mg/kg, po after 15 mins; format: ADME, organism-based; set-up: dose 10 mg/kg, route oral; details: read-out: Drug uptake
How it was run: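 Serum (final 0.01-10%) assayed in the VLA-4/VCAM-1 binding assay, and concentration estimated from a calibration curve of compound spiked into untreated mouse serum.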

Integrin alpha-4/beta-1 [2] = target: T1, Integrin alpha-4/beta-1 (Homo sapiens, UniProt P05556+P13612); experiment: Inhibition of europium labeled human VCAM1/Fc chimera binding to human VLA-4 alpha-4-beta-1 expressed in Chinese hamster 4B4 cells by fluorimetric assay; format: cell-based
Integrin alpha-4/beta-1 [3] = target: T1, Integrin alpha-4/beta-1; experiment: Inhibition of europium labeled human VCAM1/Fc chimera binding to human VLA-4 alpha-4-beta-1 expressed in Chinese hamster 4B4 cells in presence of 3% HSA by fluorimetric assay; format: cell-based
How it was run: (§1)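 CHO-K1 4B4 cells transfected with human α4 and β1, plated at 3 × 10⁵ cells/mL and cultured 2 days, washed with HEPES pH 7.5 buffer containing Ca, Mg, Mn. Compound plus Eu-labeled human VCAM-1/Fc (final 1 nM), with or without human serum albumin, 60 min at room temperature; washed, Eu time-resolved fluorescence read; duplicates.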

Mus musculus [4] = experiment: Antiinflammatory activity in Ascaris suum antigen-induced BALB/c AnNCrj mouse asthma model assessed as inhibition of eosinophil infiltration in BAL fluid at 5 mg.kg, po bid administered 15 mins before and 8, 24 and 32 hrs after antigen challenge measured 48 hrs after antigen challenge; format: functional
How it was run: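 Female BALB/c AnNCrj mice given cyclophosphamide 150 mg/kg po (day 0), sensitized ip with Ascaris suum extract plus alum on days 2 and 14, challenged intratracheally day 22. Compound in 0.5% MC/0.03% Tween 80 po 15 min before and 8, 24, 32 h after challenge; BAL at 48 h, eosinophils from total count times Wright-stained differential.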

[5] = Volume of distribution at steady state in Sprague-Dawley rat at 1 mg/kg, iv; format: ADME, organism-based; set-up: dose 1 mg/kg, route intravenous; details: in vivo, read-out: Vdss
How it was run: (§2)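 Male Sprague-Dawley rats (7 weeks), fasted 18 h, four per group. 1 mg/kg oral in 0.5% MC or iv in saline, each with 3 equiv NaOH. Plasma drawn at 0.08 (iv) or 0.25 (po), 0.5, 1, 2 and 6 h; LC/MS/MS quantitation, noncompartmental parameters.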

[6] = Clearance in Sprague-Dawley rat at 1 mg/kg, iv; format: ADME, organism-based; set-up: dose 1 mg/kg, route intravenous; details: in vivo; how it was run: as §2
[7] = Half life in Sprague-Dawley rat at 1 mg/kg, iv; format: ADME, organism-based; set-up: dose 1 mg/kg, route intravenous; details: in vivo; how it was run: as §2
[8] = Oral bioavailability in rat; details: in vivo
in vivo = details: rat, plasma
Integrin alpha-4/beta-1 [9] = target: T1, Integrin alpha-4/beta-1; experiment: Inhibition of europium labeled human VCAM1/Fc chimera binding to human VLA-4 alpha-4-beta-1 expressed in Chinese hamster 4B4 cells at 1.8 uM in presence of 3% HSA by fluorimetric assay; format: cell-based; how it was run: as §1
Integrin alpha-4/beta-1 [10] = target: T1, Integrin alpha-4/beta-1; experiment: Inhibition of europium labeled human VCAM1/Fc chimera binding to human VLA-4 alpha-4-beta-1 expressed in Chinese hamster 4B4 cells at 1.7 uM in presence of 3% HSA by fluorimetric assay; format: cell-based; how it was run: as §1
Mus musculus [11] = experiment: Toxicity in BALB/c AnNCrj mouse assessed as induction of cholestatic liver injury at 50 mg/kg, iv for 2 days; format: organism-based; set-up: dose 50 mg/kg, route intravenous; details: in vivo, 48 h
How it was run: (§3)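 Mice dosed iv at 50 mg/kg or orally at 25 or 200 (mg/kg)/day for 2 days, then assessed for liver injury.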

Mus musculus [12] = experiment: Toxicity in BALB/c AnNCrj mouse assessed as induction of cholestatic liver injury at 25 mg/kg, po for 2 days; format: organism-based; set-up: dose 25 mg/kg, route oral; details: in vivo, 48 h; how it was run: as §3
Integrin alpha-4/beta-1 [13] = target: T1, Integrin alpha-4/beta-1; experiment: Inhibition of europium labeled human VCAM1/Fc chimera binding to human VLA-4 alpha-4-beta-1 expressed in Chinese hamster 4B4 cells at 1.7 uM by fluorimetric assay; format: cell-based; how it was run: as §1

T1 sequence (P05556 whole entry): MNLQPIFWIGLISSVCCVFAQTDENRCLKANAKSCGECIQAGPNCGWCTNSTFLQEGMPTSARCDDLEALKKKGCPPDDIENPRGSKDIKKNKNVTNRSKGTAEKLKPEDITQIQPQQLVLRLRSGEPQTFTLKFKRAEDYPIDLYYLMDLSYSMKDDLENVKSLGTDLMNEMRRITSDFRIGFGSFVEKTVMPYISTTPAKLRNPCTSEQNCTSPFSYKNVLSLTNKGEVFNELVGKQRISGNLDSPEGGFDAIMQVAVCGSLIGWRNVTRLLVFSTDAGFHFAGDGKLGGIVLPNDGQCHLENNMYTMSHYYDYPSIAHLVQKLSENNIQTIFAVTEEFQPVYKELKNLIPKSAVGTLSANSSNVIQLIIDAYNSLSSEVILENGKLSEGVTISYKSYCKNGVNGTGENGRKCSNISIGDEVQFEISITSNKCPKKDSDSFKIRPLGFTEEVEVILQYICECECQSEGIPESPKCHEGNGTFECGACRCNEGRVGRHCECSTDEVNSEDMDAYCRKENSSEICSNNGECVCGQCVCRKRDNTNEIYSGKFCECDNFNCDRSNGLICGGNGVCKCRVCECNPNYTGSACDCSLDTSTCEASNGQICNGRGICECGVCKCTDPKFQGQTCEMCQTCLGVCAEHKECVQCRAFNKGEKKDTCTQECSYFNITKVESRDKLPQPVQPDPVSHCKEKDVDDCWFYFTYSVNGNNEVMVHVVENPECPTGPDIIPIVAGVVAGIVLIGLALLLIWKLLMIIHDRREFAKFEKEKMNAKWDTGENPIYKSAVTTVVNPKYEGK
T1 sequence (P13612 whole entry): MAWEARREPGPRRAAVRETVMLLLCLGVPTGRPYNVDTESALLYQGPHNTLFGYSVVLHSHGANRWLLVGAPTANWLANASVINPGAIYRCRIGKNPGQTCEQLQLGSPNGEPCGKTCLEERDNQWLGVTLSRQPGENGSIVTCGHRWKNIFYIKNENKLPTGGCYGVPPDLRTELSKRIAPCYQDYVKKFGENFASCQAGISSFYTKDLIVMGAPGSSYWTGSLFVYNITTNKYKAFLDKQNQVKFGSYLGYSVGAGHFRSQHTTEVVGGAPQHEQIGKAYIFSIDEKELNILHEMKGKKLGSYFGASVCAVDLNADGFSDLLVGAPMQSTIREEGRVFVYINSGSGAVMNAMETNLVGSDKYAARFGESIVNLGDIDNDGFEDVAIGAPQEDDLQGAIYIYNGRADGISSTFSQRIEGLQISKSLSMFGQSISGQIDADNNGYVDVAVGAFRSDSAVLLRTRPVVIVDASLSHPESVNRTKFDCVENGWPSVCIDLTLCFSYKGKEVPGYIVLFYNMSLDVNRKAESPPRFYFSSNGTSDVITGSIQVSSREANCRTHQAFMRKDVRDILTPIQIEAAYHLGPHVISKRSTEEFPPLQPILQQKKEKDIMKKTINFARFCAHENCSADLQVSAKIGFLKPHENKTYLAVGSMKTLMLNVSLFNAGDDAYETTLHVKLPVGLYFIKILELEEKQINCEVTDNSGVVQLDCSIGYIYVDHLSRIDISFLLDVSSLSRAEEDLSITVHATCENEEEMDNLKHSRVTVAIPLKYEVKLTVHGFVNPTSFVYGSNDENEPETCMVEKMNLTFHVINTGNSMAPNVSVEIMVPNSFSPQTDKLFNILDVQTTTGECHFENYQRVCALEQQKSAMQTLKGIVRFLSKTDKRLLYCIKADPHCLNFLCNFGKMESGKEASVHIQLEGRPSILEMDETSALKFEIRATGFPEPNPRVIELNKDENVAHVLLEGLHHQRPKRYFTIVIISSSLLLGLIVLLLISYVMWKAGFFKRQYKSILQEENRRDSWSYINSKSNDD

SMILES	concentration at 0.25 h [1] [ng/mL]	IC50 (Integrin alpha-4/beta-1 [2]) [nM]	IC50 (Integrin alpha-4/beta-1 [3]) [nM]	also measured
CO[C@H]1C[C@@H](CO[C@H]2CC[C@H](C(=O)O)CC2)N(C(=O)Cc2cc(Cl)c(NC(=O)c3cn(C)c4ccccc34)cc2F)C1	9400	2.9	36	inhibition (INH) (Mus musculus [4]): 30%
O=C(Nc1ccc(CC(=O)N2C[C@@H](F)C[C@H]2CO[C@H]2CC[C@H](C(=O)O)CC2)cc1Cl)c1c[nH]c2ccccc12	193	0.53	3.9	Vd [5]: 0.668 L/kg; clearance [6]: 61.1 mL/min/kg; half-life [7]: 12 min
O=C(Cc1ccc(Nc2nc3cccc(F)c3o2)c(Cl)c1)N1C[C@@H](F)C[C@H]1CO[C@H]1CC[C@H](C(=O)O)CC1	–	40	1030	–
Cc1ccccc1NC(=O)Nc1ccc(CC(=O)N2C[C@@H](F)C[C@H]2COc2ccc(C(=O)O)cc2)cc1Cl	–	–	–	bioavailability [8]: 11%; clearance (in vivo): 31.5 mL/min/kg
O=C(Cc1ccc(Nc2nc3ccc(F)cc3o2)c(Cl)c1)N1C[C@@H](F)C[C@H]1CO[C@H]1CC[C@H](C(=O)O)CC1	–	20	630	–
Cc1c(F)cccc1Nc1nc2ccc(CC(=O)N3C[C@@H](F)C[C@H]3CO[C@H]3CC[C@H](C(=O)O)CC3)c(F)c2o1	–	47	–	inhibition (Integrin alpha-4/beta-1 [9]): 13%
Cc1ccccc1Nc1nc2ccc(CC(=O)N3C[C@@H](F)C[C@H]3CO[C@H]3CC[C@H](C(=O)O)CC3)c(F)c2o1	363	3	70	–
O=C(Nc1cc(F)c(CC(=O)N2C[C@@H](F)C[C@H]2CO[C@H]2CC[C@H](C(=O)O)CC2)cc1Cl)c1nsc2ccccc12	307	7.5	176	–
Cn1cc(C(=O)Nc2cc(Cl)c(CC(=O)N3C[C@@H](O)C[C@H]3CO[C@H]3CC[C@H](C(=O)O)CC3)cc2Cl)c2ccccc21	93	7.8	70	–
O=C(Cc1ccc(Nc2nc3cc(F)ccc3o2)c(Cl)c1)N1C[C@@H](F)C[C@H]1CO[C@H]1CC[C@H](C(=O)O)CC1	358	7.3	223	–
O=C(Nc1cc(F)c(CC(=O)N2C[C@@H](F)C[C@H]2CO[C@H]2CC[C@H](C(=O)O)CC2)cc1Cl)c1noc2ccccc12	–	128	–	inhibition (Integrin alpha-4/beta-1 [10]): 19%
O=C(Nc1cc(F)c(CC(=O)N2C[C@@H](F)C[C@H]2CO[C@H]2CC[C@H](C(=O)O)CC2)cc1Cl)c1n[nH]c2ccccc12	848	8.5	108	–
Cn1cc(C(=O)Nc2cc(F)c(CC(=O)N3C[C@@H](F)C[C@H]3CO[C@H]3CC[C@H](C(=O)O)CC3)cc2Cl)c2ccccc21	11400	5	284	Vd [5]: 0.153 L/kg; Activity (Mus musculus [11]): Toxic; clearance [6]: 2.6 mL/min/kg; half-life [7]: 54 min; Activity (Mus musculus [12]): Toxic; inhibition (INH) (Mus musculus [4]): 57%
CC(C)n1cc(C(=O)Nc2ccc(CC(=O)N3C[C@@H](F)C[C@H]3CO[C@H]3CC[C@H](C(=O)O)CC3)cc2Cl)c2ccccc21	–	–	–	inhibition (Integrin alpha-4/beta-1 [13]): 41%; inhibition (Integrin alpha-4/beta-1 [10]): 8%
O=C(Cc1ccc(Nc2nc3ccccc3o2)c(Cl)c1)N1C[C@@H](F)C[C@H]1CO[C@H]1CC[C@H](C(=O)O)CC1	508	5.9	138	–
